Laboratory results: ChEMBL document CHEMBL1124543, “Antiulcer agents. 4. Conformational considerations and the antiulcer activity of substituted imidazo[1,2-a]pyridines and related analogues” (1989)

What was measured:
Format in all cases: functional
[1] = system: Canis familiaris; assay: Inhibition of histamine stimulated gastric acid secretion in adult mongrel dogs at 8 mg/kg compound administered perorally; details: Canis lupus familiaris, Stomach, route oral
Procedure, shortened: (§1)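 Heidenhain pouch mongrel dogs receiving histamine infusion; compound given orally by gavage 1 h after infusion began. Acid output from 30-min collections (volume, titrated aliquot) summed for 3 h after dosing, each dog its own control. ED50 derived by linear regression from percent inhibition across doses.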

[2] = system: Rattus norvegicus; assay: Effective dose inhibiting ethanol-induced lesions was determined 1 h, after oral administration of absolute ethanol in rat
Procedure, shortened: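 Rats fasted and water-deprived 20 h; compound in 0.4% methylcellulose/saline given orally (1–30 mg/kg) 30 min before oral absolute ethanol (1 mL). Killed 1 h after ethanol; stomach opened along greater curvature, linear hemorrhagic lesion lengths summed per stomach. ED50 for lesion inhibition by regression analysis.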

[3] = system: Canis familiaris; assay: Inhibition of histamine stimulated gastric acid secretion in adult mongrel dogs at 5 mg/kg i.v.; details: Canis lupus familiaris, Stomach, route intravenous
Procedure, shortened: (§2)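 Mongrel dogs with surgically prepared Heidenhain pouches under histamine infusion; compound given iv (0.1–5 mg/kg) 1 h after infusion start. Pouch juice collected every 30 min, volume recorded, aliquot titrated for acid; outputs summed over 3 h post-dose, compared with the same animal's control. ED50 by linear regression.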

[4] = system: Rattus norvegicus; assay: Antisecretory activity of intraperitoneally injected compound (40 mg/kg) in pylorus-ligated rat
Procedure, shortened: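 Rats fasted 24 h, anesthetized, pylorus ligated; compound in 2.5% Tween 80 given ip (0.5 mL/200 g) at ligation. Killed 4 h later; gastric contents volume recorded, aliquots titrated with 0.1 N NaOH for acid output. Six rats per compound, eight controls; percent inhibition computed, Student's t test.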

[5] = system: Canis familiaris; assay: Inhibition of histamine stimulated gastric acid secretion in adult mongrel dogs at 2 mg/kg i.v.; details: Canis lupus familiaris, Stomach, route intravenous; procedure, shortened: as §2
[6] = system: Canis familiaris; assay: Inhibition of histamine stimulated gastric acid secretion in adult mongrel dogs at 4 mg/kg administered perorally; details: Canis lupus familiaris, Stomach, route oral; procedure, shortened: as §1
[7] = system: Canis familiaris; assay: Inhibition of histamine stimulated gastric acid secretion in adult mongrel dogs at 1 mg/kg i.v.; details: Canis lupus familiaris, Stomach, route intravenous; procedure, shortened: as §2
[8] = system: Canis familiaris; assay: Inhibition of histamine stimulated gastric acid secretion in adult mongrel dogs at 0.1 mg/kg compound administered intravenously; details: Canis lupus familiaris, Stomach, route intravenous; procedure, shortened: as §2
[9] = system: Canis familiaris; assay: Effective dose required to reduce acid out put when administered perorally in dog;Value ranges from (2.3-58.2); details: Canis lupus familiaris, po; procedure, shortened: as §1
[10] = system: Canis familiaris; assay: Effective dose required to reduce acid out put when administered intravenously in dog; details: Canis lupus familiaris, iv; procedure, shortened: as §2
[11] = system: Canis familiaris; assay: Effective dose required to reduce acid out put when administered perorally in dog; details: Canis lupus familiaris, po; procedure, shortened: as §1
[12] = system: Canis familiaris; assay: Inhibition of histamine stimulated gastric acid secretion in adult mongrel dogs at 2 mg/kg compound administered perorally; details: Canis lupus familiaris, Stomach, route oral; procedure, shortened: as §1
[13] = system: Canis familiaris; assay: Effective dose required to reduce acid out put when administered perorally in dog;Value ranges from(1.6-13.4).; details: Canis lupus familiaris, po; procedure, shortened: as §1
[14] = system: Canis familiaris; assay: Effective dose required to reduce acid out put when administered intravenously in dog;Value ranges from […]; details: Canis lupus familiaris, iv; procedure, shortened: as §2

SMILES	inhibition in vivo at 8 mg/kg [1]	ED50 [2]	inhibition in vivo at 5 mg/kg [3]	Inhibition [4]	inhibition in vivo at 2 mg/kg [5]	inhibition in vivo at 4 mg/kg [6]	inhibition in vivo at 1 mg/kg [7]	also measured
Cc1nc2c(C/C=C\c3ccccc3)cccn2c1N	0%	6.4 mg/kg	20%	4%				
C(=C/c1cccn2c3c(nc12)CCC3)/c1ccccc1		5.2 mg/kg	8%	24%				
CCc1nc2c(/C=C\c3ccccc3)cccn2c1C	21%			96%	42%			
C/C(=C\c1cccn2c(C)c(C)nc12)c1ccccc1	37%			98%	65%	17%	72%	
Cc1nc2c(C/C=C/c3ccccc3)cccn2c1CC#N		12 mg/kg	4%	27%				
Cc1nc2c(C/C=C\c3ccccc3)cccn2c1C	0%	5.5 mg/kg	0%	58%				
CCc1c(C)nc2c(/C=C\c3ccccc3)cccn12	21%	0.8 mg/kg		65%	12%			
Cc1nc2c(C#Cc3ccccc3)nccn2c1C	11%	3.7 mg/kg	0%	0%				
Cc1nc2cccc(/C=C/c3ccccc3)n2c1C		5.5 mg/kg	0%			0%		
Cc1nc2cc(/C=C/c3ccccc3)ccn2c1C	0%		0%	40%				
Cc1nc2c(/C=C/c3ccccc3)cccn2c1CC#N	2%	3 mg/kg	18%	18%	0%			
Cc1nc2c(/C=C/c3ccccc3)cccn2c1C	3%	10.4 mg/kg		39%	26%			
Cc1nc2c(CCc3ccccc3)cccn2c1N								inhibition in vivo at 0.1 mg/kg [8]: 26%; ED50 [9]: 6.7 mg/kg; ED50 [10]: 1 mg/kg
Cc1nc2c(/C=C\c3ccccc3)cccn2c1CC#N	41%	2 mg/kg		49%	76%	0%	79%	
Cc1nc2c(/C=C/c3ccccc3)cccn2c1N	6%	13 mg/kg	0%	33%	24%			
Cc1nc2c(OCc3ccccc3)cccn2c1C	26%	10 mg/kg		99%		0%	90%	
Cc1nc2c(/C=C/Cc3ccccc3)cccn2c1CC#N	82%	4 mg/kg	78%			53%	69%	inhibition in vivo at 0.1 mg/kg [8]: 9%; ED50 [11]: 4 mg/kg; ED50 [10]: 1 mg/kg; inhibition in vivo at 2 mg/kg [12]: 43%
C(=C/c1cccn2c3c(nc12)CCCC3)/c1ccccc1		7.3 mg/kg		62%	0%			
Cc1nc2c(/C=C\c3ccccc3)nccn2c1C	0%	5.2 mg/kg	0%	74%				
C/C(=C\c1ccccc1)c1cccn2c(C)c(C)nc12	29%	5 mg/kg		71%	44%			
Cc1nc2c(/C=C\c3ccccc3)cccn2c1C	74%		86%	83%	76%	37%	62%	ED50 [11]: 4.8 mg/kg; ED50 [10]: 0.7 mg/kg; inhibition in vivo at 2 mg/kg [12]: 25%
Cc1nc2c(/C=C\c3ccsc3)cccn2c1C	79%	24 mg/kg		54%	82%	38%	64%	ED50 [11]: 4.8 mg/kg; inhibition in vivo at 2 mg/kg [12]: 5%
Cc1nc2ccc(/C=C/c3ccccc3)cn2c1C	0%	1.7 mg/kg	0%	55%				
Cc1nc2c(/C=C\Cc3ccccc3)cccn2c1N		8.6 mg/kg		52%		0%	32%	
Cc1nc2c(/C=C\Cc3ccccc3)cccn2c1C	54%	6.6 mg/kg		96%	47%	13%	24%	
Cc1nc2c(/C=C\c3ccccc3)cccn2c1N	4%	23 mg/kg	67%	83%	62%		66%	inhibition in vivo at 2 mg/kg [12]: 0%
Cc1nc2c3c(ccn2c1CC#N)CCC(c1ccccc1)O3 (stereo not given)		1.7 mg/kg						ED50 [13]: 3.7 mg/kg; ED50 [14]: 0.06 mg/kg
